Laboratory results as given in ChEMBL document CHEMBL4020716, “The synthesis and evaluation of new butadiene derivatives as tubulin polymerization inhibitors” (Bioorg Med Chem, 2017).
The source made the active and inactive calls. No cut-off for these calls is given here.

Experiments:
A549 = assay: Antiproliferative activity against human A549 cells after 48 hrs by MTT assay; assay type: functional, cell-based; conditions: A549, 48 h
Method in brief: (§1)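 Cells in logarithmic growth were seeded at 5 × 10^3 cells/well and left for 24 h, then exposed to a range of compound concentrations for 48 h. MTT (5 mg/mL) was added for 4 h, the formazan was dissolved in DMSO and absorbance read at 570 nm. IC50 is the concentration giving 50% growth inhibition, from at least three independent experiments, mean ± SD. Culture: DMEM, 10% heat-inactivated FBS, penicillin/streptomycin, 37 °C, 5% CO2.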

HeLa [1] = assay: Antiproliferative activity against human HeLa cells after 48 hrs by MTT assay; assay type: functional, cell-based; method in brief: as §1
PC-3 = assay: Antiproliferative activity against human PC3 cells after 48 hrs by MTT assay; assay type: functional, cell-based; conditions: PC-3, 48 h; method in brief: as §1
MCF7 = assay: Antiproliferative activity against human MCF7 cells after 48 hrs by MTT assay; assay type: functional, cell-based; conditions: MCF7, 48 h; method in brief: as §1
A2780 = assay: Antiproliferative activity against human A2780 cells after 48 hrs by MTT assay; assay type: functional, cell-based; conditions: A2780, 48 h; method in brief: as §1
[2] = Inhibition of porcine brain tubulin polymerization preincubated for 1 min followed by addition of tubulin measured every 60 s for 90 min by DAPI staining-based fluorescence assay; set-up: species or system Sus scrofa
HeLa [3] = assay: Induction of morphological changes in human HeLa cells assessed as microtubule shrinking at 25 to 100 nM after 24 hrs by Hoechst 33342 staining-based laser scanning confocal microscopic method; assay type: functional, cell-based
HeLa [4] = assay: Induction of morphological changes in human HeLa cells assessed as membrane blebbing at 25 to 100 nM after 24 hrs by Hoechst 33342 staining-based laser scanning confocal microscopic method; assay type: functional, cell-based
HeLa [5] = assay: Induction of morphological changes in human HeLa cells assessed as chromatin condensation at 25 to 100 nM after 24 hrs by Hoechst 33342 staining-based laser scanning confocal microscopic method; assay type: functional, cell-based
HeLa [6] = assay: Induction of apoptosis in human HeLa cells assessed as early apoptotic cells at 25 nM after 24 hrs by Annexin-V/FITC/propidium iodide staining-based flow cytometry method (reference value: 0.59%); assay type: functional
HeLa [7] = assay: Induction of apoptosis in human HeLa cells assessed as live cells at 25 nM after 24 hrs by Annexin-V/FITC/propidium iodide staining-based flow cytometry method (reference value: 99.1%); assay type: functional
HeLa [8] = assay: Induction of apoptosis in human HeLa cells assessed as late apoptotic cells at 25 nM after 24 hrs by Annexin-V/FITC/propidium iodide staining-based flow cytometry method (reference value: 0.26%); assay type: functional
HeLa [9] = assay: Induction of apoptosis in human HeLa cells assessed as necrotic cells at 25 nM after 24 hrs by Annexin-V/FITC/propidium iodide staining-based flow cytometry method (reference value: 0.04%); assay type: functional
HeLa [10] = assay: Induction of apoptosis in human HeLa cells assessed as early apoptotic cells at 50 nM after 24 hrs by Annexin-V/FITC/propidium iodide staining-based flow cytometry method (reference value: 0.59%); assay type: functional
HeLa [11] = assay: Induction of apoptosis in human HeLa cells assessed as live cells at 50 nM after 24 hrs by Annexin-V/FITC/propidium iodide staining-based flow cytometry method (reference value: 99.1%); assay type: functional
HeLa [12] = assay: Induction of apoptosis in human HeLa cells assessed as early apoptotic cells at 100 nM after 24 hrs by Annexin-V/FITC/propidium iodide staining-based flow cytometry method (reference value: 0.59%); assay type: functional
HeLa [13] = assay: Induction of apoptosis in human HeLa cells assessed as late apoptotic cells at 50 nM after 24 hrs by Annexin-V/FITC/propidium iodide staining-based flow cytometry method (reference value: 0.26%); assay type: functional
HeLa [14] = assay: Induction of apoptosis in human HeLa cells assessed as necrotic cells at 50 nM after 24 hrs by Annexin-V/FITC/propidium iodide staining-based flow cytometry method (reference value: 0.04%); assay type: functional
HeLa [15] = assay: Induction of apoptosis in human HeLa cells assessed as live cells at 100 nM after 24 hrs by Annexin-V/FITC/propidium iodide staining-based flow cytometry method (reference value: 99.1%); assay type: functional
HeLa [16] = assay: Induction of apoptosis in human HeLa cells assessed as late apoptotic cells at 100 nM after 24 hrs by Annexin-V/FITC/propidium iodide staining-based flow cytometry method (reference value: 0.26%); assay type: functional
HeLa [17] = assay: Induction of apoptosis in human HeLa cells assessed as necrotic cells at 100 nM after 24 hrs by Annexin-V/FITC/propidium iodide staining-based flow cytometry method (reference value: 0.04%); assay type: functional
HeLa [18] = assay: Induction of apoptosis in human HeLa cells after 24 hrs by Annexin-V/FITC/propidium iodide staining-based flow cytometry method; assay type: functional, cell-based
HeLa [19] = assay: Cell cycle arrest in human HeLa cells assessed as accumulation at G2/M phase at 25 nM after 24 hrs by propidium iodide staining-based flow cytometry method (reference value: 19.0%); assay type: functional
HeLa [20] = assay: Cell cycle arrest in human HeLa cells assessed as accumulation at G2/M phase at 50 nM after 24 hrs by propidium iodide staining-based flow cytometry method (reference value: 19.0%); assay type: functional
HeLa [21] = assay: Cell cycle arrest in human HeLa cells assessed as accumulation at G2/M phase at 100 nM after 24 hrs by propidium iodide staining-based flow cytometry method (reference value: 19.0%); assay type: functional
HeLa [22] = assay: Cell cycle arrest in human HeLa cells assessed as accumulation at G2/M phase after 24 hrs by propidium iodide staining-based flow cytometry method; assay type: functional

## C=C(/C(C)=C/c1ccc(OC)cc1)c1cc(OC)c(OC)c(OC)c1
A549
  IC50: 356 nM
HeLa [1]
  IC50: 495 nM
PC-3
  IC50: 487 nM
MCF7
  IC50: 965 nM
A2780
  IC50: 839 nM

## C=C(/C(C)=C/c1ccc(OC)c(N)c1)c1cc(OC)c(OC)c(OC)c1
A549
  IC50: 269 nM
HeLa [1]
  IC50: 286 nM
PC-3
  IC50: 457 nM
MCF7
  IC50: 356 nM
A2780
  IC50: 279 nM

## CCC=C(/C(C)=C/c1ccc(OC)c(O)c1)c1cc(OC)c(OC)c(OC)c1
A549
  IC50: 2020 nM
HeLa [1]
  IC50: 3120 nM
PC-3
  IC50: 4230 nM
MCF7
  IC50: 8240 nM
A2780
  IC50: 5290 nM

## CC=C(/C(C)=C/c1ccc(OC)c(O)c1)c1cc(OC)c(OC)c(OC)c1
A549
  IC50: 637 nM
HeLa [1]
  IC50: 563 nM
PC-3
  IC50: 789 nM
MCF7
  IC50: 604 nM
A2780
  IC50: 505 nM

## C=C(/C(C)=C/c1ccc(OC)c(F)c1)c1cc(OC)c(OC)c(OC)c1
A549
  IC50: 219 nM
HeLa [1]
  IC50: 483 nM
PC-3
  IC50: 354 nM
MCF7
  IC50: 412 nM
A2780
  IC50: 561 nM

## C=C(/C=C/c1ccc(OC)c(O)c1)c1cc(OC)c(OC)c(OC)c1
A549
  IC50: 286 nM
HeLa [1]
  IC50: 320 nM
PC-3
  IC50: 423 nM
MCF7
  IC50: 569 nM
A2780
  IC50: 457 nM

## COc1ccc(/C=C(\C)C(=O)c2cc(OC)c(OC)c(OC)c2)cc1O
A549
  IC50: 4 nM
HeLa [1]
  IC50: 5 nM
PC-3
  IC50: 9 nM
MCF7
  IC50: 5 nM
A2780
  IC50: 3 nM

## CCCC=C(/C(C)=C/c1ccc(OC)c(O)c1)c1cc(OC)c(OC)c(OC)c1
A549
  IC50: 2460 nM
HeLa [1]
  IC50: 3120 nM
PC-3
  IC50: 4510 nM
MCF7
  IC50: 3970 nM
A2780
  IC50: 2930 nM

## C=C(/C(C)=C/c1ccc(OC)c(O)c1)c1cc(OC)c(OC)c(OC)c1
A549
  IC50: 56 nM
HeLa [1]
  IC50: 60 nM
PC-3
  IC50: 61 nM
MCF7
  IC50: 89 nM
A2780
  IC50: 64 nM
[2]
  IC50: 1010 nM
HeLa [3]
  Activity: Active
HeLa [4]
  Activity: Active
HeLa [5]
  Activity: Active
HeLa [6]
  Activity: 16%
HeLa [7]
  Activity: 79.1%
HeLa [8]
  Activity: 3.32%
HeLa [9]
  Activity: 1.56%
HeLa [10]
  Activity: 29.8%
HeLa [11]
  Activity: 62.7%
HeLa [12]
  Activity: 36.6%
HeLa [13]
  Activity: 5.8%
HeLa [14]
  Activity: 1.77%
HeLa [15]
  Activity: 56.7%
HeLa [16]
  Activity: 4.77%
HeLa [17]
  Activity: 1.91%
HeLa [18]
  Activity: Dose-dependent effect
HeLa [19]
  Activity: 30%
HeLa [20]
  Activity: 43%
HeLa [21]
  Activity: 72%
HeLa [22]
  Activity: Dose-dependent effect

## C=C(/C=C/c1ccc(OC)c(N)c1)c1cc(OC)c(OC)c(OC)c1
A549
  IC50: 137 nM
HeLa [1]
  IC50: 234 nM
PC-3
  IC50: 560 nM
MCF7
  IC50: 786 nM
A2780
  IC50: 582 nM

## CC=C(/C=C/c1ccc(OC)c(N)c1)c1cc(OC)c(OC)c(OC)c1
A549
  IC50: 247 nM
HeLa [1]
  IC50: 217 nM
PC-3
  IC50: 319 nM
MCF7
  IC50: 247 nM
A2780
  IC50: 137 nM

## CCC=C(/C=C/c1ccc(OC)c(N)c1)c1cc(OC)c(OC)c(OC)c1
A549
  IC50: 398 nM
HeLa [1]
  IC50: 314 nM
PC-3
  IC50: 285 nM
MCF7
  IC50: 486 nM
A2780
  IC50: 248 nM

## CO/C=C(\C=C\c1ccc(OC)c(O)c1)c1cc(OC)c(OC)c(OC)c1
A549
  IC50: 1600 nM
HeLa [1]
  IC50: 5630 nM
PC-3
  IC50: 5320 nM
MCF7
  IC50: 3260 nM
A2780
  IC50: 2220 nM
